Calls of active or inactive are those of the source. The rule behind the calls is not given here.
Assays:
[1] = Glutathione peroxidase-like activity at 10x(E -2) M concentration as NADP+/L/min; format: functional
[2] = Glutathione peroxidase-like activity at 10x(E -3) M concentration as NADP+/L/min; format: functional
Mus musculus [3] = organism: Mus musculus; experiment: Glutathione peroxidase-like activity at 10x(E -4) M concentration measured as NADP+/L/min; format: functional
[4] = tested on: Murine-murine hybridoma (mark 3); experiment: (§1) Antioxidative property against stable murine-murine hybridoma (Mark 3) cell line; format: functional
[5] = Glutathione peroxidase-like activity in relation to Ebselen glutathione peroxidase-like activity; format: functional; set-up: concentration or dose not given beside the values
[6] = Glutathione peroxidase-like activity in relative to Ebselen glutathione peroxidase-like activity; format: functional; set-up: concentration or dose not given beside the values
Summary of the method: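 Glutathione peroxidase-like activity by the Paglia and Valentine method. Compound solution (100 µL) was added to phosphate buffer, pH 7, with H2O2 and GSH (1.5 × 10-1 M stock in 0.01 M HCl). NADP+ formation was read at 340 nm and expressed as µmol NADP+/L/min. Blanks checked direct NADPH oxidation by compounds. Ebselen was run as the reference.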

[7] = Glutathione peroxidase-like activity at 10x(E -2) M concentration; format: functional
Mus musculus [8] = organism: Mus musculus; experiment: Antioxidative property against stable murine-murine hybridoma (Mark 3) cell line; no effect; format: functional, organism-based
[9] = Glutathione peroxidase-like activity at 10x(E -4) M concentration as NADP+/L/min; traces; format: functional
Mus musculus [10] = organism: Mus musculus; experiment: Antioxidative property against stable murine-murine hybridoma (Mark 3) cell line; fluorescence at 488 nm; format: functional, organism-based
Mus musculus [11] = organism: Mus musculus; experiment: as §1; format: functional

Row | Molecule | Activity [1] | Activity [2] | Activity (Mus musculus [3]) | Effective molarity [4] | Activity [5] | Activity [6] | Activity [7] | NE (Mus musculus [8]) | Activity [9] | Effective molarity (Mus musculus [10]) | Effective molarity (Mus musculus [11])
1 | CCOC(=O)c1c2[nH]c3ccccc3c2cc2nc(C)sc12 | 506 µM | 46 µM | 33 µM/min | 1e-05 M l-1 | 48% |  |  |  |  |  | 
2 | COc1ccc2[nH]c3c(c2c1)-c1cccc(OC)c1C3=O | 58 µM | 26 µM | 11 µM/min | 1e-05 M l-1 | 6% |  |  |  |  |  | 
3 | O=c1c2ccccc2[se]n1-c1ccccc1 [EBSELEN] | 1050 µM | 111 µM |  | 1e-05 M l-1 |  | 100% |  |  |  |  | 
4 | CS(=O)(=O)n1c2c(c3ccccc31)-c1nn[se]c1CC2 | 140 µM | 33 µM | 31 µM/min | 0 M l-1 |  | 13% |  |  |  |  | 
5 | COc1ccc2[nH]c3c(ccc4ccsc43)c2c1 | 60 µM | 22 µM | 4 µM/min |  | 6% |  |  |  |  |  | 
6 | c1ccc2c3c([nH]c2c1)-c1ccsc1SC3 | 75 µM | 71 µM | 44 µM/min | 1e-05 M l-1 |  | 7% |  |  |  |  | 
7 | CCOC(=O)c1cc2ccc3c(c4ccccc4n3C)c2o1 | 53 µM | 15 µM | 33 µM/min | 0.0001 M l-1 | 5% |  |  |  |  |  | 
8 | CS(=O)(=O)n1c2ccccc2c2c3nn[se]c3ccc21 | 46 µM | 33 µM | 29 µM/min | 0.0001 M l-1 |  | 4% |  |  |  |  | 
9 | CCOC(=O)c1cc2ccc3c(c4ccccc4n3C)c2s1 |  |  |  | 0.0001 M l-1 | 11% |  |  |  |  |  | 
10 | CCOC(=O)c1sc(SC)c2c1ccc1c3cc(OC)ccc3[nH]c12 | 151 µM | 9 µM | 26 µM/min |  | 14% |  |  |  |  |  | 
11 | Cn1cnc2c3[nH]c4ccccc4c3ccc21 | 42 µM | 20 µM | 29 µM/min | 1e-05 M l-1 | 4% |  |  |  |  |  | 
12 | COc1ccc2[nH]c3ccc4nc(C)sc4c3c2c1 |  | 35 µM | 33 µM/min |  | 6% |  | 64 µM |  |  |  | 
13 | COc1ccc2[nH]c3c4ccsc4ccc3c2c1 | 47 µM | 20 µM | 13 µM/min | 1e-06 M l-1 | 4% |  |  |  |  |  | 
14 | CCOC(=O)c1c2[nH]c3ccc(OC)cc3c2cc2nc(C)sc12 | 215 µM | 58 µM | 40 µM/min | 1e-05 M l-1 | 21% |  |  |  |  |  | 
15 | CS(=O)(=O)n1c2c(c3ccccc31)CCc1[se]nnc1-2 | 246 µM | 31 µM | 18 µM/min | 0.0001 M l-1 |  | 23% |  |  |  |  | 
16 | c1ccc2c(c1)[nH]c1c3ccsc3ccc21 | 60 µM | 25 µM | 26 µM/min | 1e-05 M l-1 |  | 6% |  |  |  |  | 
17 | COC(=O)c1cc2ccc3c(c4ccccc4n3C)c2[se]1 | 104 µM | 31 µM | 29 µM/min | 1e-05 M l-1 |  | 10% |  |  |  |  | 
18 | Cc1nc2ccc3[nH]c4ccccc4c3c2s1 | 93 µM | 29 µM | 20 µM/min |  | 9% |  |  |  |  |  | 
19 | VITAMIN E | 20 µM | 33 µM | 15 µM | 1e-10 M l-1 | 2% |  |  |  |  |  | 
20 | c1ccc2c(c1)[nH]c1c2ccc2ccsc21 | 25 µM | 20 µM | 27 µM/min | 1e-05 M l-1 |  | 2% |  |  |  |  | 
21 | c1ccc2c(c1)[nH]c1c2ccc2[se]nnc21 | 51 µM | 31 µM | 20 µM/min |  |  | 5% |  | inactive |  |  | 
22 | CCOC(=O)c1sc(SC)c2c1ccc1c3ccccc3[nH]c12 | 133 µM | 38 µM |  |  | 13% |  |  |  | traces | fluorescence at 488 nm | 
23 | COc1cccc2c1C(=O)c1[nH]c3ccccc3c1-2 | 369 µM | 29 µM | 20 µM/min |  | 35% |  |  |  |  |  | 1e-06 M l-1
